Assay results reported in ChEMBL document CHEMBL1127457, “Nonpeptide renin inhibitors with good intraduodenal bioavailability and efficacy in dog” (J Med Chem, 1994).

Tests used:
[1] = Oral bioavailability in rat; conditions: in vivo; for bioavailability: intraduodenal, 10 mg/kg
[2] = Average area under curve for the compound at 1 mg/kg dose after intravenous administration to rat; conditions: in vivo
[3] = Average peak plasma concentration of compound after 10 mg/kg intraduodenal administration to rat
[4] = Average peak plasma concentration of compound after 1 mg/kg intravenous administration to rat
[5] = biological target: T1, Renin (Homo sapiens, UniProt P00797); test: Tested in vitro for its ability to inhibit the human plasma renin; assay type: cell-free
T1 sequence (P00797 whole entry): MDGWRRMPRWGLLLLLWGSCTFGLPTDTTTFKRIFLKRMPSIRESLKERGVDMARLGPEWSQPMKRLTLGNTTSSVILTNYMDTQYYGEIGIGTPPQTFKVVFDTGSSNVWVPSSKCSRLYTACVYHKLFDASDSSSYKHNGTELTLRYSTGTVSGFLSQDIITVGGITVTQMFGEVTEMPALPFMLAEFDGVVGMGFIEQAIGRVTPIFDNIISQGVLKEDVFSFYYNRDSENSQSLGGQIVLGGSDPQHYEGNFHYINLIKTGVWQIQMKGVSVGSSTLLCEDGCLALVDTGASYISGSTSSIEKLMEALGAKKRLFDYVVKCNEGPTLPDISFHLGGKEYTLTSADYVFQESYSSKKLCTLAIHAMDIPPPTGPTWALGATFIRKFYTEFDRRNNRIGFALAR
Outline: (§1)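 IC50 against renin in plasma from the named species (dog, ferret, human, rat); single determination in most cases.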

[6] = Average area under curve for the compound at 10 mg/kg dose after intraduodenal administration to rat; conditions: in vivo
[7] = species on record: Homo sapiens; conditions: Liver, Microsome
[8] = Partition coefficient (logD6.5); conditions: octanol/water, pH 6.5
[9] = Average peak plasma concentration of compound after 1 mg/kg intravenous administration to Ferret
[10] = Oral bioavailability in ferret; conditions: in vivo
[11] = Average area under curve for compound at 1 mg/kg dose intravenous administration to Ferret; conditions: in vivo
[12] = Average area under curve at 10 mg/kg dose after intraduodenal administration to Ferret; conditions: in vivo
[13] = Average peak plasma concentration of compound after 10 mg/kg intraduodenal administration to Ferret
[14] = Partition coefficient (logD7.4); conditions: octanol/water, pH 7.4
[15] = biological target: T1, Renin; test: Tested in vitro for its ability to inhibit the human plasma renin at pH of 7.4; assay type: cell-free
[16] = biological target: Renin (Canis familiaris); test: Tested in vitro for its ability to inhibit the dog plasma renin
[17] = biological target: T2, Renin (Rattus norvegicus, UniProt P08424); test: Tested in vitro for its ability to inhibit the rat plasma renin; assay type: cell-free; outline: as §1
T2 sequence (P08424 whole entry): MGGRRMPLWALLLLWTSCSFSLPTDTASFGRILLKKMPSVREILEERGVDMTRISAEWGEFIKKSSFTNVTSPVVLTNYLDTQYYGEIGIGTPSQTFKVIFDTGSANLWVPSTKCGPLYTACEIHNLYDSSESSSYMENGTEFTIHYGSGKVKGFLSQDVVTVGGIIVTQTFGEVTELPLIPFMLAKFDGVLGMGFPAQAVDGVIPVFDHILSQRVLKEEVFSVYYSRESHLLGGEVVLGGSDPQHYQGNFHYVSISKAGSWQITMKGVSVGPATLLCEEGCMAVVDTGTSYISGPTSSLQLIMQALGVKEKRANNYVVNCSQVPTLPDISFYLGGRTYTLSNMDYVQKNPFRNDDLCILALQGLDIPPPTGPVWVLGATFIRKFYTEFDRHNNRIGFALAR

[18] = biological target: Renin (Mustela putorius furo); test: Tested in vitro for its ability to inhibit the ferret plasma renin

Compound | bioavailability [1] [%] | AUC [2] [ng·h/mL] | Cmax ([3]; plasma) [ng/mL] | Cmax ([4]; plasma) [ng/mL] | IC50 [5] [nM] | AUC [6] [ng·h/mL] | logD [8] | logD [14] | other results
CCCC[C@H](N[C@@H](Cc1ccccc1)C(=O)N1CCC(OCOC)CC1)C(=O)N[C@@H](CC1CCCCC1)[C@@H](O)C[C@H](C(=O)NCC(C)(C)NCCO)C(C)C | 1 | 477 | 80 | 3480 | 6.3 | 66.3 | – | – | –
CCCC[C@H](O[C@@H](Cc1ccccc1)C(=O)N1CCC(OCOC)CC1)C(=O)N[C@@H](CC1CCCCC1)[C@@H](O)C[C@H](C(=O)NCCCN1CCOCC1)C(C)C | – | – | – | – | – | – | 3.3 | – | Rate (nM min-1 (nM of cytochrome P450)-1) [7]: 4.26
CCCC[C@H](N[C@@H](Cc1ccccc1)C(=O)N1CCC(OCOC)CC1)C(=O)N[C@@H](CC1CCCCC1)[C@@H](O)C[C@H](C(=O)NCCNc1noc(N)n1)C(C)C | – | – | – | – | 3.8 | – | 4.07 | 4.11 | Cmax ([9]; plasma): 320 ng/mL; bioavailability [10]: 7%; AUC [11]: 71.3 ng·h/mL; AUC [12]: 54.8 ng·h/mL; Cmax ([13]; plasma): 110 ng/mL
CCCC[C@H](O[C@@H](Cc1ccccc1)C(=O)N1CCC(OCOC)CC1)C(=O)N[C@@H](CC1CCCCC1)[C@@H](O)C[C@H](C(=O)NCCCNCCO)C(C)C | – | – | – | – | – | – | 2.5 | 1.8 | IC50 [15]: 6 nM
CCCC[C@H](N[C@@H](Cc1ccccc1)C(=O)N1CCC(OCOC)CC1)C(=O)N[C@@H](CC1CCCCC1)[C@@H](O)C[C@H](C(=O)NCCC1CCCCC1)C(C)C | 4 | 82 | 30 | 140 | 40 | 37 | > 5 | > 5 | –
CCCC[C@H](O[C@@H](Cc1ccccc1)C(=O)N1CCC(OCOC)CC1)C(=O)N[C@@H](CC1CCCCC1)[C@@H](O)C[C@H](C(=O)NCC/N=C(\NC#N)SC)C(C)C | – | – | – | – | – | – | > 5 | > 5 | IC50 [15]: 9.2 nM
CCCC[C@H](N[C@@H](Cc1ccccc1)C(=O)N1CCC(OCOC)CC1)C(=O)N[C@@H](CC1CCCCC1)[C@@H](O)C[C@H](C(=O)NCc1ccncc1)C(C)C | 11 | 653 | 460 | 2480 | 7.8 | 760 | > 5 | > 5 | IC50 [16]: 59 nM; IC50 [17]: 10000 nM; IC50 [18]: 940 nM; Rate (nM min-1 (nM of cytochrome P450)-1) [7]: 0.78
CCCC[C@H](O[C@@H](Cc1ccccc1)C(=O)N1CCC(OCOC)CC1)C(=O)N[C@@H](CC1CCCCC1)[C@@H](O)C[C@H](C(=O)NCCCNC(N)=NC#N)C(C)C | – | – | – | – | – | – | 4.6 | 4.5 | IC50 [15]: 1.5 nM
CCCC[C@H](N[C@@H](Cc1ccccc1)C(=O)N1CCC(OCOC)CC1)C(=O)N[C@@H](CC1CCCCC1)[C@@H](O)C[C@H](C(=O)NCCN1CCCC1)C(C)C | > 25 | 340 | > 480 | 1310 | 13 | > 850 | > 5 | > 5 | Cmax ([9]; plasma): 3900 ng/mL; bioavailability [10]: 29%; AUC [11]: 2750 ng·h/mL; AUC [12]: 8220 ng·h/mL; Cmax ([13]; plasma): 5500 ng/mL
CCCC[C@H](N[C@@H](Cc1ccccc1)C(=O)N1CCC(OCOC)CC1)C(=O)N[C@@H](CC1CCCCC1)[C@@H](O)C[C@H](C(=O)NCCN1CCCCC1)C(C)C | 15 | 352 | 360 | 1000 | 14 | 570 | > 5 | > 5 | Cmax ([9]; plasma): 3600 ng/mL; bioavailability [10]: 33%; AUC [11]: 1680 ng·h/mL; AUC [12]: 5680 ng·h/mL; Cmax ([13]; plasma): 3730 ng/mL; Rate (nM min-1 (nM of cytochrome P450)-1) [7]: 4.52
CCCC[C@H](N[C@@H](Cc1ccccc1)C(=O)N1CCC(OCOC)CC1)C(=O)N[C@@H](CC1CCCCC1)[C@@H](O)C[C@H](C(=O)NCCNc1n[nH]c(N)n1)C(C)C | 2 | 318 | 190 | 810 | 6.1 | 94.8 | 4.1 | 4.2 | –
CCCC[C@H](O[C@@H](Cc1ccccc1)C(=O)N1CCC(OCOC)CC1)C(=O)N[C@@H](CC1CCCCC1)[C@@H](O)C[C@H](C(=O)NCC(C)(C)N)C(C)C | – | – | – | – | – | – | 2.7 | 3.5 | IC50 [15]: 4.7 nM
CCCC[C@H](N[C@@H](Cc1ccccc1)C(=O)N1CCC(OCOC)CC1)C(=O)N[C@@H](CC1CCCCC1)[C@@H](O)C[C@H](C(=O)NCCc1ccccn1)C(C)C | – | – | – | – | 9.4 | – | – | – | IC50 [16]: 33 nM; IC50 [17]: 7000 nM; IC50 [18]: 510 nM
CCCC[C@H](N[C@@H](Cc1ccccc1)C(=O)N1CCC(OCOC)CC1)C(=O)N[C@@H](CC1CCCCC1)[C@@H](O)C[C@H](C(=O)NCc1cccnc1)C(C)C | – | 228 | – | – | – | 3670 | > 5 | > 5 | Cmax ([9]; in vivo): 3480 ng/mL; bioavailability [10]: > 98%; F ([1]; po): 160%; AUC [11]: 827 ng·h/mL; Cmax ([3]; in vivo): 2320 ng/mL; AUC [12]: > 8170 ng·h/mL; Cmax ([4]; in vivo): 560 ng/mL; Cmax ([13]; in vivo): > 4920 ng/mL; Rate (nM min-1 (nM of cytochrome P450)-1) [7]: 2.27
CCCC[C@H](N[C@@H](Cc1ccccc1)C(=O)N1CCC(OCOC)CC1)C(=O)N[C@@H](CC1CCCCC1)[C@@H](O)C[C@H](C(=O)NCc1ccccc1)C(C)C | 7 | 1540 | – | – | 14 | 1100 | > 5 | > 5 | Cmax ([3]; in vivo): 930 ng/mL; Cmax ([4]; in vivo): 1660 ng/mL
CCCC[C@H](N[C@@H](Cc1ccccc1)C(=O)N1CCC(OCOC)CC1)C(=O)N[C@@H](CC1CCCCC1)[C@@H](O)C[C@H](C(=O)NCCCn1ccnc1)C(C)C | – | – | – | – | – | – | – | – | IC50 [16]: 24 nM; IC50 [17]: 7300 nM; IC50 [18]: 330 nM
CCCC[C@H](O[C@@H](Cc1ccccc1)C(=O)N1CCC(OCOC)CC1)C(=O)N[C@@H](CC1CCCCC1)[C@@H](O)C[C@H](C(=O)NCCNC(N)=S)C(C)C | – | – | – | – | – | – | > 5 | > 5 | IC50 [15]: 2.2 nM
